Reference: ChEMBL document CHEMBL1125019 (J Med Chem, 1990)

Legend:
D(2) dopamine receptor = D(2) dopamine receptor (Rattus norvegicus, UniProt P61169); experiment: Binding affinity against Dopamine receptor D2 from rat brain corpus striatum membrane
D(1A) dopamine receptor = D(1A) dopamine receptor (Rattus norvegicus, UniProt P18901); experiment: Binding affinity against Dopamine receptor D1 from rat brain corpus striatum membrane
Outline: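 Four to six concentrations of each test agent. IC50 ± SEM obtained by computer-assisted curve fitting; Ki derived from IC50 using the Kd and ligand concentration.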

D(2) dopamine receptor, sequence (P61169 whole entry): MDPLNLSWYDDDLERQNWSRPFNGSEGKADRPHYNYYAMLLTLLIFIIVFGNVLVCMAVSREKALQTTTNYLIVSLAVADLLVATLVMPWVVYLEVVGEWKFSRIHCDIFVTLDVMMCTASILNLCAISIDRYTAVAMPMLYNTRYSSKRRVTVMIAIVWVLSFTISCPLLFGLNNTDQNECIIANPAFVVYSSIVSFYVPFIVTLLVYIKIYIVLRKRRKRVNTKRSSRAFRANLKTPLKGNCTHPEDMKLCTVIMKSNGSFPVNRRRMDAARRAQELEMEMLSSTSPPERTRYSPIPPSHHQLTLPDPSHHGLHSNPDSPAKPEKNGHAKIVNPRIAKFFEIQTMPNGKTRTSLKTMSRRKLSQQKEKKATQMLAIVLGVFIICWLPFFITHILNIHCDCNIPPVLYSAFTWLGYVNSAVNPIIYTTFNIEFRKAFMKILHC
D(1A) dopamine receptor, sequence (P18901 whole entry): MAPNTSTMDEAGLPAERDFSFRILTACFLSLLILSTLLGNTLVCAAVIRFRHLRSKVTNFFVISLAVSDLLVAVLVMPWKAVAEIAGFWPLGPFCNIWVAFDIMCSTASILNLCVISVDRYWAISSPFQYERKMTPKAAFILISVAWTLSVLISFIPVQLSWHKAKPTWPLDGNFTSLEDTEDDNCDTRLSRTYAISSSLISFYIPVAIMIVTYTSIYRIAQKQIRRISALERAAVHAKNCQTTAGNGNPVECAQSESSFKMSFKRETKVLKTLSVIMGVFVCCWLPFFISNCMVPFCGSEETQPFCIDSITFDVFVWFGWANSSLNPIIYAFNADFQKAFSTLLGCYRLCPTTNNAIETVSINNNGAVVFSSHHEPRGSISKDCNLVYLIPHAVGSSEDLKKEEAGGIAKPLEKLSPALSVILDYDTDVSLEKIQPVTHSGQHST

CCCN1CCc2cc(F)cc3c2[C@H]1Cc1ccc(O)c(O)c1-3
IC50 (D(2) dopamine receptor): 0.071 nM
IC50 (D(1A) dopamine receptor): 1300 nM

CCCN1CCc2cc(F)cc3c2[C@H]1Cc1ccc2c(c1-3)OCO2
IC50 (D(2) dopamine receptor): 97.6 nM
IC50 (D(1A) dopamine receptor): 3100 nM

CCCN1CCc2cc(N)cc3c2[C@H]1Cc1ccc(O)c(O)c1-3
IC50 (D(2) dopamine receptor): 5.5 nM
IC50 (D(1A) dopamine receptor): > 10000 nM

CCCN1CCc2cc(N)cc3c2[C@H]1Cc1ccc2c(c1-3)OCO2
IC50 (D(2) dopamine receptor): 704 nM
IC50 (D(1A) dopamine receptor): > 10000 nM

CCCN1CCc2cc(O)cc3c2[C@H]1Cc1ccc(O)c(O)c1-3
IC50 (D(2) dopamine receptor): 0.32 nM
IC50 (D(1A) dopamine receptor): 1720 nM

CCCN1CCc2cc(Br)cc3c2[C@H]1Cc1ccc(O)c(O)c1-3
IC50 (D(2) dopamine receptor): 0.89 nM
IC50 (D(1A) dopamine receptor): 970 nM

CCCN1CCc2cc(OC)cc3c2[C@H]1Cc1ccc(O)c(O)c1-3
IC50 (D(2) dopamine receptor): 1.02 nM
IC50 (D(1A) dopamine receptor): 3340 nM
